Most compounds without a hit are left out; they make up all but 2.9% or so of the library.
DENV2 CPE rescue – protects cells from dengue virus 2 cytopathic effect. CPE inhibition, % at 9.99 µM. 350,000 compounds, 1.7% hits. DENV2-infected cells, cytopathic effect rescue, plate reader. AID 651640; in the data active means CPE inhibition above about 20%, passing the limit was not always enough; tested in BHK-21 cells
SIRT5 inh – blocks human SIRT5 desuccinylation of peptide | AID 652115 | Purified SirT5, succinyl-peptide AMC, trypsin-coupled fluorescence | Q9NXA8 | inhibition, % at 15 µM | 330,000 compounds, 1.1% hits; in the data active means inhibition above about 15%
CAL PDZ FP-1 – inhibitors of human CAL PDZ peptide binding | inhibition, % at 24.9 µM | Q9HD26 | 300,000 compounds, 0.92% hits | AID 602252 | purified CAL PDZ, TMR-peptide fluorescence polarization, 1 h;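 active means mean inhibition of at least 30% with at least half of replicates also reaching 30%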
S100A4 inh HTS – inhibitors of human S100A4 binding to myosin IIA peptide; 360,000 compounds, 0.14% hits; S100A4/TAMRA-MyoIIA peptide fluorescence polarization; P26447; inhibition, % at 10.7 µM;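 active means mean inhibition of at least 70% across replicates, with every replicate also reaching that level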
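Compound dosing: one dose per compound; test system: human S100A4 monomer with TAMRA-labelled myosin IIA peptide; probe or stimulus: TAMRA-labelled myosin IIA heavy-chain peptide probe, 5 nM; medium: HEPES buffer with Ca2+, pH 7.2; schedule: 5 min incubation before reading; benchmarks: neutral control DMSO, positive control TFP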
ERAP1 inh – ERAP1 (human) enzyme inhibition; Q9NZ08; recombinant ERAP1, Leu-AMC fluorescence, 60 min; inhibition, % at 10.7 µM; 340,000 compounds, 0.15% hits;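 active means mean replicate inhibition of at least 30%, or all replicates individually reaching that 30% level; inactive means mean below 30% and not every replicate reaching it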
CAL PDZ FP-2 – human CAL PDZ-peptide interaction inhibition. Q9HD26. purified CAL PDZ, TMR-peptide fluorescence polarization, 1 h. inhibition, % at 20 µM. 330,000 compounds, 0.02% hits;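 active means highest replicate inhibition of at least 40%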
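Material – purified CerCALP PDZ construct · Detection – FP readout, S and P plane fluorescence · Measure – percent inhibition from loss of millipolarization · Controls – unlabelled peptide for full inhibition, DMSO wells as neutral · Probe or stimulus – TMR-labelled reporter peptide T*-PRC34 bound in PDZ groove · Times – 1 h at RT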
Numbers stand for hits; – = inactive; ? = inconclusive; · = no result given; + = active, no number.

SMILES	DENV2 CPE rescue	SIRT5 inh	CAL PDZ FP-1	S100A4 inh HTS	ERAP1 inh	CAL PDZ FP-2
Cc1cc(NC(=O)CSc2nnc(-c3ccncc3)n2C)n(-c2ccccc2)n1	–	–	77	–	–	–
CCN1[C@@H]2c3ccc(-c4ccccc4)c(=O)n3C[C@@H]2[C@@H](CO)[C@@H]1C(=O)NCc1ccccc1	–	22	·	–	–	·
COc1cccc(-c2ccc(CC[C@H]3O[C@H]4CC[C@H](CO)O[C@H]4C[C@@H]3NC(=O)CN(C)C)cc2)c1	–	·	·	·	·	·
COCC(=O)N1[C@H](CO)[C@H](c2ccccc2)[C@H]1CNC(=O)c1ccccn1	–	–	·	–	–	·
COc1ccc(S(=O)(=O)N2CCCCCC2)cc1C(=O)OC(C)C(N)=O (centres undefined)	?	–	+	–	–	–
COc1ccc(C(C)NC(=O)c2ccc(Br)cc2)cc1OC (centres undefined)	–	·	–	–	–	–
COc1ccc(OC)c(NC(=O)NNS(=O)(=O)c2ccc(C)cc2C)c1	23	–	–	–	–	–
O=C(NC[C@@H]1[C@H](c2ccccc2)[C@H](CO)N1C(=O)Cc1cccnc1)C1CC1	–	–	·	–	–	·
CCCS(=O)(=O)N1CCCC(C(=O)NCCc2cccc(C)c2)C1 (centres undefined)	27	–	–	–	–	–
O=C(C1CC1)N1CC2(C1)[C@H](c1ccccc1)[C@H](CO)N2Cc1nccs1	–	–	·	–	–	·
CN1c2ccc(C#Cc3cccnc3)cc2[C@@H]2[C@@H](CCN2C(=O)CN2CCOCC2)[C@H]1CO	–	·	·	·	·	·
O=C(Nc1ccnn1C1CCN(C2CCCC2)CC1)c1ccccc1Cl	–	27	–	–	–	–
COC(=O)CCC(=O)N1CCOCCOCCN(C(=O)CCC(=O)OC)CCOCCOCC1	·	·	–	·	·	–
O=C(NCc1ccccc1)[C@@H]1[C@@H](CO)[C@@H]2Cn3c(cccc3=O)[C@@H]2N1Cc1ccccc1F	23	–	·	–	–	·
Cc1ccc(C(=O)CSc2nnc(C3CC3)n2C2CC2)s1	–	–	63.0	–	–	–
C[C@@H]1CN([C@@H](C)CO)C(=O)Cc2cc(NC(=O)Nc3cccc4ccccc34)ccc2O[C@@H]1CN(C)Cc1ccc(C(=O)O)cc1	48.9	–	·	–	–	·
COc1ccc(-c2ncc(CN3CCN(CCC(C)C)C(CCO)C3)cn2)cc1 (centres undefined)	–	–	93	–	–	–
C[C@H](CO)N1C[C@H](C)[C@H](CN(C)C(=O)CCCN(C)C)OCc2cn(nn2)CCCC1=O	–	17	·	–	–	·
CN(C)C(=O)C[C@@H]1C[C@H]2c3cc(NC(=O)NC4CCCC4)ccc3O[C@H]2[C@H](CO)O1	–	–	·	–	–	·
Cn1c(SCc2cccc(F)c2)nnc1-c1ccncc1	–	15.3	–	–	–	–
O=C(C[C@@H]1CC[C@H]2[C@@H](COC[C@H](O)CN2C(=O)c2ccccc2F)O1)N1CCOCC1	–	–	·	–	–	·
CCCNC(=O)Nc1ccc2c(c1)OC[C@H](C)N(Cc1ccncc1)C[C@@H](C)[C@@H](OC)CN(C)C2=O	45	–	·	–	–	·
C[C@H]1CN([C@@H](C)CO)S(=O)(=O)c2ccc(/C=C/c3ccccc3)cc2O[C@H]1CN(C)Cc1ccc(C(=O)O)cc1	–	19	·	–	–	·
O=C(Nc1ccc(F)cc1)N[C@@H]1CC[C@H](CCn2cc(C3(O)CCCC3)nn2)O[C@H]1CO	·	–	·	–	–	·
O=C(NCCCO)c1ccc2nc(-c3ccco3)c(-c3ccco3)nc2c1	–	15.2	–	–	–	–
C[C@@H]1CN([C@H](C)CO)S(=O)(=O)c2ccc(-c3ccc(F)cc3)cc2O[C@H]1CN(C)C	–	–	·	–	–	·
